Data reported in paper PMC2778733 (Journal of the American Chemical Society, 2008).
Read-outs that look alike come from different tables or passages of the source.

Experiments:
Siderocalin (Scn) [1] = target: T1, Siderocalin (Scn) (Homo sapiens, UniProt P80188); experiment: Fluorescence quenching binding assay of Scn; details: for Kd: 100 nM Scn, TBS pH 7.4, 5% DMSO
Method in brief: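 Recombinant Scn, 100 nM in TBS pH 7.4 with 32 μg/mL ubiquitin and 5% DMSO, was titrated with 2–10 equivalents of substrate. Tryptophan quenching was read at excitation 281 nm and emission 340 nm, corrected for dilution. Metal complexes were formed in situ from a DMSO ligand stock plus 1 eq. metal salt, equilibrated 1 h, and used as a 6 μM working solution. Apo ligands were prepared without metal. Kd came from a one-site nonlinear least-squares fit.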

Siderocalin (Scn) [2] = target: T1, Siderocalin (Scn); details: cited from earlier work
[3] = [L] = 10 μmol L^−1, [Fe^III] = 1 μmol L^−1; cited from earlier work

T1 sequence (P80188 21-198): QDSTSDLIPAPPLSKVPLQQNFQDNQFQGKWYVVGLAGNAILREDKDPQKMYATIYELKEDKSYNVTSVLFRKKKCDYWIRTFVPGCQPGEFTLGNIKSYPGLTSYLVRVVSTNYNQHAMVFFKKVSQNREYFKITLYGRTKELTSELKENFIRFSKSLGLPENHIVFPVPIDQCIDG

With `Cn1ccc(C(=O)NCCN(CCNC(=O)c2ccn(C)c(=O)c2O)CCNC(=O)c2ccn(C)c(=O)c2O)c(O)c1=O` [tren(Me-3,2-HOPO)3] the Kd (Siderocalin (Scn) [1]; Fe^III complex) was over 0.6 µM.
In the case of `O=C(N[C@H]1COC(=O)[C@@H](NC(=O)c2cc([C@@H]3O[C@H](CO)[C@@H](O)[C@H](O)[C@H]3O)cc(O)c2O)COC(=O)[C@@H](NC(=O)c2cc([C@@H]3O[C@H](CO)[C@@H](O)[C@H](O)[C@H]3O)cc(O)c2O)COC1=O)c1cccc(O)c1O` [salmochelin-S4], the “Binding by Scn in words” value (Siderocalin (Scn) [2]; natural siderophores) is listed as “not bound”.
For `O=C(NCCN(CCNC(=O)c1cccc(O)c1O)CCNC(=O)c1cccc(O)c1O)c1cccc(O)c1O` [trenCAM3, tren(CAM)3], the Kd (Siderocalin (Scn) [1]; V^IV complex) is listed as 0.0013 ± 0.0003 µM, the Kd (Siderocalin (Scn) [1]; no metal (apo ligand)) is listed as 0.0012 ± 0.0002 µM and the Kd (Siderocalin (Scn) [2]; Fe^III complex) is listed as 0.0003 ± 0.0001 µM.
Work on `Cn1ccc(C(=O)NCCN(CCNC(=O)c2cccc(O)c2O)CCNC(=O)c2cccc(O)c2O)c(O)c1=O` [trenCAM2(Me-3,2-HOPO), tren(CAM)2(Me-3,2-HOPO)] yielded a Kd (Siderocalin (Scn) [1]; Fe^III complex) of 0.12 ± 0.01 µM.
`O=C(NCCN(CCNC(=O)c1cccc(=O)n1O)CCNC(=O)c1cccc(=O)n1O)c1cccc(O)c1O` [trenCAM(1,2-HOPO)2, tren(CAM)(1,2-HOPO)2] gave a Kd (Siderocalin (Scn) [1]; Fe^III complex) of 0.043 ± 0.002 µM, a Kd (Siderocalin (Scn) [1]; V^IV complex) of 0.22 ± 0.07 µM and a Kd (Siderocalin (Scn) [1]; no metal (apo ligand)) of 0.14 ± 0.01 µM.
For `O=C(N[C@H]1COC(=O)[C@@H](NC(=O)c2cccc(O)c2O)COC(=O)[C@@H](NC(=O)c2cccc(O)c2O)COC1=O)c1cccc(O)c1O` [enterobactin], the “Binding by Scn in words” value (Siderocalin (Scn) [2]; apo siderophore) is given as “bound with high affinity”, the “Binding by Scn in words” value (Siderocalin (Scn) [2]; natural siderophores) is given as “sequestered” and the “pM value (pM = -log[Fe^III])” value [3] is given as 35.3.
For `CC(=O)N(O)CCCC[C@H](NC(=O)CC(O)(CC(=O)N[C@@H](CCCCN(O)C(C)=O)C(=O)O)C(=O)O)C(=O)O` [aerobactin], the “Binding by Scn in words” value (Siderocalin (Scn) [2]; natural siderophores) is given as “not bound”.
Work on `Cn1ccc(C(=O)NCCN(CCNC(=O)c2cccc(O)c2O)CCNC(=O)c2ccn(C)c(=O)c2O)c(O)c1=O` [trenCAM(Me-3,2-HOPO)2, tren(CAM)(Me-3,2-HOPO)2] yielded a Kd (Siderocalin (Scn) [1]; Fe^III complex) of 0.15 ± 0.02 µM.
In the case of `O=C1CCC(=O)N(O)CCC(O)CNC(=O)CCC(=O)N(O)CCC(O)CN1` (centres unmarked) [alcaligin], the “Binding by Scn in words” value (Siderocalin (Scn) [2]; natural siderophores) is given as “not bound”.
Work on `O=C(NCCN(CCNC(=O)c1cccc(O)c1O)CCNC(=O)c1cccc(=O)n1O)c1cccc(O)c1O` [trenCAM2(1,2-HOPO), tren(CAM)2(1,2-HOPO)] yielded a Kd (Siderocalin (Scn) [1]; Fe^III complex) of 0.0008 ± 0.0003 µM, a Kd (Siderocalin (Scn) [1]; V^IV complex) of 0.04 ± 0.009 µM and a Kd (Siderocalin (Scn) [1]; no metal (apo ligand)) of 0.0014 ± 0.0003 µM.
For `O=C(NCCN(CCNC(=O)c1cccc(=O)n1O)CCNC(=O)c1cccc(=O)n1O)c1cccc(=O)n1O` [tren(1,2-HOPO)3], the Kd (Siderocalin (Scn) [1]; Fe^III complex) was over 0.6 µM, the Kd (Siderocalin (Scn) [1]; V^IV complex) was 0.3 ± 0.03 µM and the “Scn affinity in words” value (Siderocalin (Scn) [1]; apo ligand, pH 7.4) was “micromolar affinity range”. For the same compound, the Kd (Siderocalin (Scn) [1]; no metal (apo ligand)) was 0.25 ± 0.03 µM.
For `O=C(CC(O)(CC(=O)NCCCCNCCCNC(=O)c1ccc(O)c(O)c1)C(=O)O)NCCCCNCCCNC(=O)c1ccc(O)c(O)c1` [petrobactin], the “Binding by Scn in words” value (Siderocalin (Scn) [2]) is given as “not bound”.
In the case of `CC(=O)N(O)CCCCCNC(=O)CCC(=O)N(O)CCCCCNC(=O)CCC(=O)N(O)CCCCCN` [desferrioxamine B], the “pM value (pM = -log[Fe^III])” value [3] is given as 26.6.
In the case of `C[C@H]1OC(=O)[C@@H](NC(=O)CNC(=O)c2cccc(O)c2O)[C@@H](C)OC(=O)[C@@H](NC(=O)CNC(=O)c2cccc(O)c2O)[C@@H](C)OC(=O)[C@H]1NC(=O)CNC(=O)c1cccc(O)c1O` [bacillibactin], the “Binding by Scn in words” value (Siderocalin (Scn) [2]; apo siderophore) is given as “bound with high affinity” and the “Binding by Scn in words” value (Siderocalin (Scn) [2]; natural siderophores) is given as “sequestered”.
